In ChEMBL document CHEMBL3407470, “Synthesis, biological evaluation and 3D-QSAR studies of novel 5-phenyl-1H-pyrazol cinnamamide derivatives as novel antitubulin agents” (Eur J Med Chem, 2015):

How the values were obtained:
MCF7 [1] = experiment: Antiproliferative activity against human MCF7 cells after 48 hrs by MTT assay; type: functional, cell-based; conditions: MCF7, 48 h
How it was run: (§1)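 Cells grown to log phase in RPMI 1640 with 10% FBS, seeded at 2×10^4 cells/mL and allowed 24 h at 37 °C, 5% CO₂ before treatment. Compounds at pre-set concentrations, colchicine and CA-4 as references, exposed 48 h. MTT added (2.5 mg/mL in PBS) for 4 h, then SDS/isobutyl alcohol/HCl extraction overnight; OD at 570 nm. Triplicate wells per concentration; values averaged from at least three separate runs.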

A549 = experiment: Antiproliferative activity against human A549 cells after 48 hrs by MTT assay; type: functional, cell-based; conditions: A549, 48 h; how it was run: as §1
[2] = Antiproliferative activity against mouse B16F10 cells after 48 hrs by MTT assay; type: functional, cell-based; conditions: B16-F10, 48 h; how it was run: as §1
MCF7 [3] = experiment: Induction of cell cycle arrest in human MCF7 cells assessed as accumulation at G0/G1 phase after 24 hrs by flow cytometry (reference value: 59.75%); type: functional
How it was run: (§2)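 MCF-7 cells exposed 24 h to the compound at 1 and 2 μg/mL. Phase distribution (G0/G1, S, G2/M) was measured by flow cytometry and reported as percentage of cells in each phase.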

MCF7 [4] = experiment: Induction of cell cycle arrest in human MCF7 cells assessed as accumulation at S phase after 24 hrs by flow cytometry (reference value: 14.58%); type: functional; how it was run: as §2
MCF7 [5] = experiment: Induction of cell cycle arrest in human MCF7 cells assessed as accumulation at G2/M phase after 24 hrs by flow cytometry (reference value: 25.67%); type: functional; how it was run: as §2
Tubulin = Tubulin (Bos taurus, UniProt Q6B856+Q862L2+Q862F3); experiment: Inhibition of bovine brain tubulin polymerization incubated for 20 mins by spectrophotometry
MCF7 [6] = experiment: Induction of cell cycle arrest in human MCF7 cells assessed as accumulation at G0/G1 phase at 1 ug/ml after 24 hrs by flow cytometry (reference value: 59.75%); type: functional; how it was run: as §2
MCF7 [7] = experiment: Induction of cell cycle arrest in human MCF7 cells assessed as accumulation at S phase at 1 ug/ml after 24 hrs by flow cytometry (reference value: 14.58%); type: functional; how it was run: as §2
MCF7 [8] = experiment: Induction of cell cycle arrest in human MCF7 cells assessed as accumulation at G2/M phase at 1 ug/ml after 24 hrs by flow cytometry (reference value: 25.67%); type: functional; how it was run: as §2
MCF7 [9] = experiment: Induction of cell cycle arrest in human MCF7 cells assessed as accumulation at G0/G1 phase at 2 ug/ml after 24 hrs by flow cytometry (reference value: 59.75%); type: functional; how it was run: as §2
MCF7 [10] = experiment: Induction of cell cycle arrest in human MCF7 cells assessed as accumulation at S phase at 2 ug/ml after 24 hrs by flow cytometry (reference value: 14.58%); type: functional; how it was run: as §2
MCF7 [11] = experiment: Induction of cell cycle arrest in human MCF7 cells assessed as accumulation at G2/M phase at 2 ug/ml after 24 hrs by flow cytometry (reference value: 25.67%); type: functional; how it was run: as §2
MCF7 [12] = experiment: Induction of cell cycle arrest in human MCF7 cells assessed as accumulation at G2/M phase after 24 hrs by flow cytometry; type: functional, cell-based; how it was run: as §2

Row | SMILES | IC50 (MCF7 [1]) [µM] | IC50 (A549) [µM] | IC50 [2] [µM] | IC50 (Tubulin) [µM] | pIC50 (Tubulin) | further results
1 | COc1cc2c(c(OC)c1OC)-c1ccc(OC)c(=O)cc1[C@@H](NC(C)=O)CC2 [COLCHICINE] | 0.39 | 0.58 | 0.48 |  |  | Activity (MCF7 [3]): 6.94%; Activity (MCF7 [4]): 12.44%; Activity (MCF7 [5]): 80.62%
2 | O=C(/C=C/c1ccc(Br)cc1)Nc1cc(-c2ccccc2)[nH]n1 | 1.24 | 1.46 | 1.38 | 2.36 | 5.627 | 
3 | Cc1ccc(-c2cc(NC(=O)/C=C/c3ccc(C(F)(F)F)cc3)n[nH]2)cc1 | 0.72 | 1.02 | 1.21 | 1.53 | 5.815 | 
4 | Cc1ccc(-c2cc(NC(=O)/C=C/c3ccc(Cl)cc3)n[nH]2)cc1 | 1.19 | 1.49 | 1.52 | 2.15 | 5.668 | 
5 | COc1ccc(/C=C/C(=O)Nc2cc(-c3ccc(Br)cc3)[nH]n2)cc1 | 0.59 | 0.82 | 0.77 | 1.35 | 5.87 | 
6 | O=C(/C=C\c1ccc(F)cc1)Nc1cc(-c2ccc(Br)cc2)[nH]n1 | 0.64 | 0.93 | 0.85 | 1.78 | 5.75 | 
7 | O=C(/C=C/c1ccc(Cl)cc1)Nc1cc(-c2ccc(Br)cc2)[nH]n1 | 0.77 | 1.21 | 1.08 | 1.95 | 5.71 | 
8 | O=C(/C=C/c1ccc([N+](=O)[O-])cc1)Nc1cc(-c2ccc(Br)cc2)[nH]n1 | 0.56 | 0.74 | 0.63 | 1.24 | 5.907 | 
9 | COc1ccc(/C=C\c2cc(OC)c(OC)c(OC)c2)cc1O [COMBRETASTATIN A4] | 0.21 | 0.46 | 0.42 |  |  | 
10 | Cc1ccc(-c2cc(NC(=O)/C=C/c3ccc([N+](=O)[O-])cc3)n[nH]2)cc1 | 0.84 | 1.13 | 1.32 | 1.62 | 5.79 | 
11 | O=C(/C=C/c1ccc([N+](=O)[O-])cc1)Nc1cc(-c2ccccc2)[nH]n1 | 0.63 | 0.97 | 0.72 | 1.56 | 5.807 | 
12 | O=C(/C=C/c1ccc(Cl)cc1)Nc1cc(-c2ccccc2)[nH]n1 | 0.97 | 1.39 | 1.27 | 2.06 | 5.686 | 
13 | O=C(/C=C/c1ccc(C(F)(F)F)cc1)Nc1cc(-c2ccc(Br)cc2)[nH]n1 | 0.35 | 0.62 | 0.57 | 1.02 | 5.991 | Activity (MCF7 [6]): 35.99%; Activity (MCF7 [7]): 18.46%; Activity (MCF7 [8]): 45.55%; Activity (MCF7 [9]): 6.77%; Activity (MCF7 [10]): 16.28%; Activity (MCF7 [11]): 76.95%; Activity (MCF7 [12]): Dose-dependent effect
14 | COc1ccc(/C=C\C(=O)Nc2cc(-c3ccccc3)[nH]n2)cc1 | 0.72 | 1.06 | 0.95 | 1.64 | 5.785 | 
15 | Cc1ccc(-c2cc(NC(=O)/C=C/c3ccc(F)cc3)n[nH]2)cc1 | 0.95 | 1.25 | 1.43 | 1.92 | 5.717 | 
16 | Cc1ccc(-c2cc(NC(=O)/C=C/c3ccc(Br)cc3)n[nH]2)cc1 | 1.37 | 1.59 | 1.57 | 2.55 | 5.593 | 
17 | Cc1ccc(-c2cc(NC(=O)/C=C/c3ccccc3)n[nH]2)cc1 | 1.63 | 1.67 | 1.68 | 3.12 | 5.506 | 
18 | O=C(/C=C/c1ccc(F)cc1)Nc1cc(-c2ccccc2)[nH]n1 | 0.84 | 1.22 | 1.25 | 1.85 | 5.733 | 
19 | O=C(/C=C/c1ccccc1)Nc1cc(-c2ccccc2)[nH]n1 | 1.36 | 1.58 | 1.56 | 2.84 | 5.547 | 
20 | Cc1ccc(/C=C/C(=O)Nc2cc(-c3ccc(Br)cc3)[nH]n2)cc1 | 1.17 | 1.62 | 1.48 | 2.76 | 5.56 | 
21 | COc1ccc(/C=C/C(=O)Nc2cc(-c3ccc(C)cc3)[nH]n2)cc1 | 0.86 | 1.19 | 1.37 | 1.76 | 5.754 | 
22 | O=C(/C=C\c1ccc(C(F)(F)F)cc1)Nc1cc(-c2ccccc2)[nH]n1 | 0.54 | 0.88 | 0.64 | 1.34 | 5.873 | 
23 | O=C(/C=C/c1ccc(Br)cc1)Nc1cc(-c2ccc(Br)cc2)[nH]n1 | 0.92 | 1.36 | 1.28 | 2.14 | 5.67 | 
24 | Cc1ccc(/C=C/C(=O)Nc2cc(-c3ccccc3)[nH]n2)cc1 | 1.78 | 1.77 | 1.68 | 3.02 | 5.52 | 
25 | O=C(/C=C/c1ccccc1)Nc1cc(-c2ccc(Br)cc2)[nH]n1 | 1.12 | 1.44 | 1.27 | 2.55 | 5.593 | 
26 | Cc1ccc(/C=C/C(=O)Nc2cc(-c3ccc(C)cc3)[nH]n2)cc1 | 1.72 | 1.88 | 1.75 | 3.36 | 5.474 | 
